Drawing on ChEMBL document CHEMBL4251707, “Stereochemical Structure Activity Relationship Studies (S-SAR) of Tetrahydrolipstatin” (ACS Med Chem Lett, 2018), this text covers IC50 for nine compounds.

Some results are limits rather than exact numbers.

Holding throughout (assay type): cell-based
Experiment [1] deals with MDA-MB-231. Kind of experiment: Cytotoxicity against human MDA-MB-231 cells assessed as reduction in cell viability after 72 hrs by MTT assay. The following applies: MDA-MB-231, 72 h. In short, it runs like this:
(§1)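 Cells plated at 5 × 10^3 cell/well and grown 12 to 16 h, then exposed to compound for 72 h over 0.1 nM to 100 μM, with untreated wells as controls. Viability was read by MTT as absorbance at 570 nm.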
On the technique in general: Formazan colour is commonly taken as a measure of viable cells.

The next experiment deals with MCF7. Briefly: Cytotoxicity against human MCF7 cells assessed as reduction in cell viability after 72 hrs by MTT assay. To be noted: MCF7, 72 h. The method in brief: as §1
The test system of a further experiment is NCI-H460. Briefly: Cytotoxicity against human H460 cells assessed as reduction in cell viability after 72 hrs by MTT assay. To be noted: NCI-H460, 72 h. In short, it runs like this:
as §1

The test system of experiment [2] is MDA-MB-231. Briefly: Cytotoxicity against human MDA-MB-231 cells assessed as reduction in cell viability.

As to `CCCCCCCCCCC[C@@H](C[C@@H]1OC(=O)[C@H]1CCCCCC)OC(=O)[C@@H](CC(C)C)NC=O`, the concentration for half-maximal inhibition (IC50) with MDA-MB-231 [1], with MCF7 and in the experiment with NCI-H460 was over 100 µM in each case.

Take `CCCCCCCCCCC[C@@H](C[C@@H]1OC(=O)[C@H]1CCCCCC)OC(=O)[C@H](CC(C)C)NC=O` [ORLISTAT]: the IC50 (commonly the midpoint of a concentration-inhibition curve) is 13 µM in the experiment with MDA-MB-231 [2], over 100 µM in the experiment with MDA-MB-231 [1], over 100 µM with MCF7 and over 100 µM with NCI-H460.

In the case of `CCCCCCCCCCC[C@@H](C[C@H]1OC(=O)[C@@H]1CCCCCC)OC(=O)[C@@H](CC(C)C)NC=O`, the IC50 with MDA-MB-231 [1], with MCF7 and with NCI-H460 was over 100 µM throughout.

As for `CCCCCCCCCCC[C@@H](C[C@H]1OC(=O)[C@@H]1CCCCCC)OC(=O)[C@H](CC(C)C)NC=O`, the IC50 with MDA-MB-231 [1], with MCF7 and in the experiment on NCI-H460 was over 100 µM in each case.

With `CCCCCCCCCCC[C@H](C[C@@H]1OC(=O)[C@H]1CCCCCC)OC(=O)[C@@H](CC(C)C)NC=O`, the IC50 in the experiment on MDA-MB-231 [1], in the experiment on MCF7 and in the experiment with NCI-H460 was over 100 µM in each case.

For the compound `CC[C@@]1(O)C(=O)OCc2c1cc1n(c2=O)Cc2cc3ccccc3nc2-1` [CAMPTOTHECIN], the IC50 in the experiment with MDA-MB-231 [1] stood at 0.54 µM; in the experiment on MCF7, 0.16 µM; in the experiment with NCI-H460, 0.11 µM.

Take `CCCCCCCCCCC[C@H](C[C@H]1OC(=O)[C@@H]1CCCCCC)OC(=O)[C@H](CC(C)C)NC=O`: the IC50 with MDA-MB-231 [1], with MCF7 and in the experiment on NCI-H460 was over 100 µM in each case.

On to `CCCCCCCCCCC[C@H](C[C@H]1OC(=O)[C@@H]1CCCCCC)OC(=O)[C@@H](CC(C)C)NC=O`, for which the concentration for half-maximal inhibition (IC50) in the experiment on MDA-MB-231 [1], in the experiment with MCF7 and in the experiment with NCI-H460 was over 100 µM throughout.

Turning to `CCCCCCCCCCC[C@H](C[C@@H]1OC(=O)[C@H]1CCCCCC)OC(=O)[C@H](CC(C)C)NC=O`, the IC50 in the experiment on MDA-MB-231 [1], in the experiment with MCF7 and with NCI-H460 was over 100 µM throughout.
